High-throughput results deposited in PubChem BioAssay by The Scripps Research Institute Molecular Screening Center.
Shown are actives, neighbours in structure and some others; about 4.5% of the full set was active somewhere.
TAAR1 antag: human TAAR1 antagonists, primary screen, Fluo-8 calcium fluorescence, CHO RD-HGA16 cells; antagonist; actives 1.5% (n = 360,000); AID 624466, 2012; inhibition, % at 3 µM;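 active = inhibition above a per-plate cutoff, the mean inhibition of test compounds on that plate plus 3 SD, cut at about 49% in these data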;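 also: 0% = DMSO plus EC80 beta-PEA response and 100% = DMSO alone without agonist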
Target sequence (Q96RJ0 whole entry, looked up): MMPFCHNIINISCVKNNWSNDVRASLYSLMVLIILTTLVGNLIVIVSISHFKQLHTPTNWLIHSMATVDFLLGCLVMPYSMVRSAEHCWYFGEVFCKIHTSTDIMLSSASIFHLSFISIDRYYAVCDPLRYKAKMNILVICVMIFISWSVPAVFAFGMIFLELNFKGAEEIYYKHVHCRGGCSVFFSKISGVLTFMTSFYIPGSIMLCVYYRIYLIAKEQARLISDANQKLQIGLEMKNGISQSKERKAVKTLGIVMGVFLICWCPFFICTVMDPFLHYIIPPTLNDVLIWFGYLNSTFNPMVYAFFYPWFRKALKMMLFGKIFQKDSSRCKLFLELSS
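Test system – hTAAR1-expressing CHO RD-HGA16 cells, Gα16-coupled · Also added – β-PEA at EC80 concentration, post-compound challenge · Compound – 3 µM, single point · Incubation – dye loading 75 min at 37 °C, then 30 min room temperature · Measured by – Fluo-8 intracellular calcium dye fluorescence, real-time kinetic reads · Benchmarks – vehicle and agonist controls · Replicates – singlicate, one well per test compound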
TAAR1 agonist: human TAAR1 agonists, primary screen, Fluo-8 calcium fluorescence, CHO RD-HGA16 cells; vehicle wells 0%, saturating PEA agonist 100%; actives 0.99% (n = 360,000); Trace amine-associated receptor 1 (Homo sapiens), Q96RJ0; AID 624467, 2012; activation, % at 3 µM;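 active = activation above the mean activation of all test compounds in the run plus 3 SD, cut at about 38% in these data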
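Repeats: no replicates (n 1) | Material: CHO-derived RD-HGA16 cells with stable Gα16 and human TAAR1 | Technique: Kinetic Fluo-8 calcium fluorescence | Schedule: 17-24 h seeding, 75 min 37 °C dye, 30 min RT | Evaluation: % activation from peak over basal fluorescence ratio, DMSO-to-PEA scaled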
OX1R antag-1: antagonists of human orexin 1 receptor (OX1R). OX1R-expressing cells, FRET antagonist read-out. inhibition, % at 6.6 µM. actives 1.8% (n = 330,000); in the data active = inhibition mostly above about 38%, no sharp cut-off; inactive = mostly below about 40%;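 also: 0% = agonist challenge alone and 100% = reference antagonist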
CHO parental Ca: ATP-evoked calcium signal inhibitors, parental CHO, primary screen, counter-screen for OX1R antagonist project, cell-based, fluorescence, Fluo-8 calcium dye | parental CHO-K1, ATP-induced calcium, Fluo-8 fluorescence | inhibition, % at 5.6 µM | actives 0.63% (n = 330,000);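 active = inhibition above that plate's mean sample inhibition plus 3 SD, cut at about 26% in these data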;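 also: 0% = ATP-challenged DMSO wells and 100% = DMSO wells without ATP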
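Measured by: calcium-sensitive Fluo-8 fluorescence / Test system: CHO parental line / Controls: ATP-challenged DMSO wells low, unchallenged DMSO wells high / Measure: % inhibition / Compound: single nominal dose of 5.6 µM per compound / Replicates: single well per compound, no replicates / Reagent: ATP as calcium-mobilizing challenge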
OX1R antag-2: OX1R (HCRTR1) antagonists, primary screen, fluorescence, CHO/OX1R cells, Fluo-8 calcium, orexin A; actives 0.43% (n = 330,000); inhibition, % at 5 µM; Fluo-8 calcium fluorescence; Orexin/Hypocretin receptor type 1 (Homo sapiens), O43613;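 active = inhibition above its plate's threshold, mean inhibition of all tested compounds on the plate plus 3 SD, cut at about 37% in these data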;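 also: 0% = orexin A challenge wells and 100% = SB-334867-A antagonist wells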
GPR7 antagonist: GPR7 receptor antagonists, primary screen, cell-based, fluorescence, single concentration. GPR7-expressing cells, fluorescence antagonist assay. inhibition, % at 4.4 µM. actives 1.1% (n = 290,000). AID 1861, 2009; in the data active = inhibition above about 16%, passing the limit was not always enough;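 also: cells stimulated with the agonist NPW; 0% = agonist with vehicle and 100% = vehicle without agonist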
Target sequence (P48145 whole entry, looked up): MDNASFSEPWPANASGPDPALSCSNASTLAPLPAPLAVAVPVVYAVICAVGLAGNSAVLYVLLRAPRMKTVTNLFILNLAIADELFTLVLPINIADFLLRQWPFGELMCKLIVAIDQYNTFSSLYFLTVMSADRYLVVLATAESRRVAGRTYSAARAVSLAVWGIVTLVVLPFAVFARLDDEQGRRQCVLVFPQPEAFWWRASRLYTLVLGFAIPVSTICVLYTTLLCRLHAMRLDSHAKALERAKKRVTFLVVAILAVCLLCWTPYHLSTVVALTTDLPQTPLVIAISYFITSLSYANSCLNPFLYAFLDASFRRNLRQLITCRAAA
GPR7 antag cf: GPR7 receptor antagonists, confirmation, cell-based, fluorescence, single concentration; shares compounds with GPR7 antagonist; GPR7-expressing cells, calcium fluorescence antagonist mode; inhibition, % at 4.4 µM; actives 52% (n = 2,400); AID 1952, 2009; in the data active = inhibition above about 24%;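 also: stimulated with the GPR7 agonist NPW; 0% = agonist plus vehicle and 100% = vehicle alone without agonist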
MCHR1 antag: MCHR1 antagonists in cells, counter-screen for GPR7 antagonist project, cell-based, fluorescence, human; inhibition, % at 4.4 µM; shares compounds with GPR7 antagonist; actives 62% (n = 2,400); MCHR1-expressing cells, fluorescence antagonist assay; AID 2148, 2009; in the data active = inhibition above about 22%;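 also: 0% = vehicle with agonist and 100% = vehicle without agonist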
* hit, by the source's call; nt = no result given.

SMILES	TAAR1 antag	TAAR1 agonist	OX1R antag-1	CHO parental Ca	OX1R antag-2	GPR7 antagonist	GPR7 antag cf	MCHR1 antag
CCC(C)CCN1C(Nc2ccccc2)=NC[C@@H]1CC(C)C (some centres not stated)	16	5	16	-18	-8	27	nt	nt
Clc1ccc(-c2noc(CSc3nnc(Cc4cccs4)n3-c3ccccc3)n2)cc1	12	2	28	1	-34	28*	1	42*
CCOC(=O)c1ccc(NS(=O)(=O)c2c(C)nc3sccn3c2=O)cc1	9	5	6	1	-12	-5	nt	nt
N/C(=N\c1nc2c(c(=O)[nH]1)CCCC2)Nc1ccccc1	14	9	11	-4	-7	31*	8	18
NS(=O)(=O)c1cccc(NC(=O)COC(=O)CC2CC3CCC2C3)c1 (configuration not stated)	-13	2	-7	-11	-14	36*	-6	-6
CCc1ccc2[nH]c(=O)c(C(c3nnnn3Cc3ccc(OC)cc3)N3CCOCC3)cc2c1 (configuration not stated)	13	6	10	-22	-20	29*	5	14
O=C1C2C3c4ccccc4C(c4ccccc43)C2c2nc3ccccc3n21 (configuration not stated)	45	19	17	-19	-29	22*	8	32*
O=C(Nc1ccc(NC(=O)c2cccc([N+](=O)[O-])c2)cc1)c1cccc([N+](=O)[O-])c1	20	6	0	-8	-30	-10	nt	nt
COc1ccc(S(=O)(=O)N2CCc3ccccc3C2)cc1	23	-1	17	-15	-31	0	nt	nt
Cn1c(O)c(C2=c3ccccc3=NC2=O)sc1=Nc1ccc(Cl)cc1	-18	4	9	-17	-27	1	nt	nt
COC(=O)c1ccc(NC(=O)C(=O)N2CCN(C(=S)NCCc3ccccc3)CC2)cc1	-14	4	3	-8	-1	22*	10	13
CSc1nnc(-c2ccccc2Cl)n1N	7	16	8	6	-11	24*	-10	-3
CCc1ccc(C2CC(c3ccccc3C)n3nc(N)nc3N2)cc1 (configuration not stated)	4	7	22	-8	11	25*	11	4
O=C(COc1ccc(Cl)cc1)NCCNc1ccc([N+](=O)[O-])cc1	13	3	10	-11	-28	52*	49*	51*
Cc1ccc(S(=O)(=O)NN=Cc2ccco2)cc1	-10	1	nt	nt	nt	nt	nt	nt
COc1ccc([N+](=O)[O-])c(O)c1C(C)=O	-17	1	nt	nt	nt	nt	nt	nt
Cc1nc(NCCCn2ccnc2)c2ccccc2n1	0	8	5	-12	-2	2	nt	nt
O=S1(=O)C=C[C@@H](COCc2ccccc2)N1Cc1ccc(Br)cc1	10	-1	nt	nt	nt	nt	nt	nt
CC(NC(=O)c1cc(COc2ccc(-n3cncn3)cc2)on1)c1ccc(F)cc1 (configuration not stated)	-11	4	nt	nt	nt	nt	nt	nt
COc1cc2c(cc1OC)C(O)C(O)(CO)C(C(=O)O)C2c1cc(OC)c(OC)c(OC)c1 (configuration not stated)	-8	3	nt	nt	nt	nt	nt	nt
COC(=O)[C@]12C[C@H](CC(=O)N3CCCCC3)C(=O)N(Cc3ccccc3)C1=C[C@H](C(C)C)O[C@@H]2C1CC1	-37	-2	nt	nt	nt	nt	nt	nt
COC(=O)CNC(=O)CN(c1ccc(OC)cc1OC)S(=O)(=O)c1ccccc1	2	1	2	-13	7	nt	nt	nt
COc1ccc(N2C(=O)/C(=C3/C=CC=CN3C)SC2=S)cc1	-4	6	21	-5	-9	24*	-9	5
O=C(Nc1cccnc1)c1cccc(S(=O)(=O)Nc2ccccc2F)c1	-23	4	nt	nt	nt	nt	nt	nt
O=C1/C(=N\O)Cc2ccccc21	18	7	15	-8	-3	27*	6	-1
SMILES	TAAR1 antag	TAAR1 agonist	OX1R antag-1	CHO parental Ca	OX1R antag-2	GPR7 antagonist	GPR7 antag cf	MCHR1 antag
CCCCOCCCNC(=O)C[C@@H]1C[C@@]2(C(=O)OC)CC(C)(C)CC=C2N(Cc2cccc3ccccc23)C1=O	-31	4	nt	nt	nt	nt	nt	nt
COC(=O)C1=C(C)N=C2SC(C#N)=C(N)N2C1c1cc(OC)c(OC)c(OC)c1 (configuration not stated)	-3	9	16	-12	-26	28*	-4	-5
COc1ccc(-c2csc(NC(=O)c3ccccc3C(=O)O)n2)cc1	-5	-2	14	3	-2	-6	nt	nt
COc1ccc(C(=O)NCc2ccc3c(c2)cc(C)n3C)cc1	-27	4	2	-9	-24	23*	5	4
O=C(Nc1ccc(Cl)cc1)C1CC(=O)n2c(nc3ccccc32)N1 (configuration not stated)	nt	nt	19	-3	10	23*	-9	2
CC1(C(=O)O)CCCN1C(=O)c1cc2ccccc2s1 (configuration not stated)	-3	0	nt	nt	nt	nt	nt	nt
CCOCCC(=O)Nc1ccc2c(c1)c(=O)n(C)n2CC=C(C)C	-1	0	nt	nt	nt	nt	nt	nt
O=C1c2cccc3c(N4CCCCC4)ccc(c23)C(=O)N1CCO	23	31	12	16	21	0	nt	nt
O=C1NC(c2ccc(Br)cc2)c2c(-c3ccccc3)n[nH]c21 (configuration not stated)	-8	-1	nt	nt	nt	nt	nt	nt
CC1CCN(c2nc(CN3CCCCC3)nc3scc(-c4ccccc4)c23)CC1	-12	13	11	-17	-26	23*	32*	32*
COCCNC(=S)N1CCC(c2nc(-c3ccc(N(C)C)cc3)no2)CC1	-19	12	15	-7	-14	-11	nt	nt
CCOC(=O)CNC(=S)N(CCCN1CCCCC1)Cc1cccs1	4	0	4	-9	-9	35*	9	16
CCCNC(=O)Cn1cnc2sc(C(=O)N3CCN(Cc4ccc5c(c4)OCO5)CC3)c(C)c2c1=O	3	1	8	5	-4	-8	nt	nt
CC1(C(=O)Nc2ccc3c(c2)OCO3)CCN1C(=O)C1CCCCC1 (configuration not stated)	-20	0	nt	nt	nt	nt	nt	nt
Cc1c(Cc2ccccc2)[n+](=O)c2ccccc2n1[O-]	-16	0	nt	nt	nt	nt	nt	nt
